# Results of several laboratories.
# Protocols differ between the studies behind these lines.
# Mode: inhibitor
# FABP1: Fatty acid-binding protein, liver (FABP1, Homo sapiens, UniProt P07148)
# MAL12: Alpha-glucosidase MAL12 (MAL12, Saccharomyces cerevisiae S288c, UniProt P53341)
# SQLE: Squalene monooxygenase (SQLE, Homo sapiens, UniProt Q14534)
# SLC22A6: Solute carrier family 22 member 6 (SLC22A6, Homo sapiens, UniProt Q4U2R8)
SMILES,target,read-out,technique,pH,setting,IC50 [µM]
CCCOc1ccc2c(c1)O/C(=C\c1ccc(OC(C)C(=O)O)cc1)C2=O (stereo not drawn),FABP1,cell-free assay,fluorescence,pH 7.4,,10.4
C[C@H]1CN(C(=O)Nc2ccc(C(F)(F)F)cc2)CCN1c1ccnc(Nc2ccccc2Cl)n1,MAL12,enzyme activity,absorbance,pH 6.9,,4.21
NS(=O)(=O)c1ccc(-n2nc(C(=O)NN=Cc3ccc(O)cc3)cc2-c2ccccc2)cc1,"Focal adhesion kinase 1 (PTK2, Homo sapiens, UniProt Q05397)",enzyme activity,ELISA,,,17.1
CC1(C)CC(=O)C2=C(C1)n1c(=O)c3ccccc3c(=O)n1C2c1cn(-c2ccccc2)nc1-c1ccc(O)cc1 (stereo not drawn),MAL12,enzyme activity,absorbance,,,108
C[C@H]1CN(C(=O)Nc2ccc(C(F)(F)F)cc2)CCN1c1ccnc(Nc2ccc(O)cc2)n1,MAL12,enzyme activity,absorbance,pH 6.9,,3.71
N#Cc1ccc2c(c1)N(CCCN1CCC(O)CC1)c1ccccc1S2,SQLE,enzyme activity,absorbance,pH 7.4,with preincubation,1.55
O=c1cc(-c2ccc(O)cc2)oc2cc(O[C@@H]3O[C@H](CO)[C@@H](O)[C@H](O)[C@H]3O)cc(O)c12,SQLE,enzyme activity,radiometric,,,1.74
CC(=O)C1=C(C)n2c(=O)c3ccccc3c(=O)n2C1c1cn(-c2ccccc2)nc1-c1ccc(Br)cc1 (stereo not drawn),MAL12,enzyme activity,absorbance,,,18.6
CCCOc1ccc2c(c1)O/C(=C\c1cc(C)c(OC(C)(C)C(=O)O)c(C)c1)C2=O,FABP1,cell-free assay,fluorescence,pH 7.4,,4.8
COc1ccc(NC(=O)N2CCN(c3ccnc(Nc4ccc(Cl)cc4)n3)[C@H](C)C2)cc1,MAL12,enzyme activity,absorbance,pH 6.9,,23.4
Nc1ccn(C[C@@H](CO)OCP(=O)(O)O)c(=O)n1,"Solute carrier family 22 member 6 (SLC22A6, Homo sapiens, UniProt Q4U2R8, N439A)",transporter uptake,fluorescence,,,225
CC(CN1CCN(CCOCCO)CC1)CN1c2ccccc2Sc2ccccc21 (stereo not drawn),SQLE,enzyme activity,absorbance,pH 7.4,with preincubation,10
Cc1ccc(NC(=O)N2CCN(c3ccnc(Nc4ccc(Cl)cc4)n3)[C@@H](C)C2)cc1,MAL12,enzyme activity,absorbance,pH 6.9,,2.42
O=C1COc2ccc(NS(=O)(=O)c3cccc(Cl)c3)cc2CN1C1CCCc2ccccc21 (stereo not drawn),"Replicase polyprotein 1ab, papain-like protease (rep, Severe acute respiratory syndrome coronavirus 2, UniProt P0DTD1)",enzyme activity,fluorescence,,,6
O=c1cc(-c2ccccc2)oc2cc(O)cc(O)c12,SQLE,enzyme activity,radiometric,,,4.47
CCCOc1ccc2c(c1)O/C(=C\c1ccc(OC(C)(C)C(=O)O)c(F)c1)C2=O,FABP1,cell-free assay,fluorescence,pH 7.4,,9.2
C[C@H]1CN(C(=O)Nc2ccc(C(F)(F)F)cc2)CCN1c1ccnc(Nc2ccc(Br)cc2)n1,MAL12,enzyme activity,absorbance,pH 6.9,,1.59
CC(=O)c1ccc2c(c1)N(CCCN1CCC(CCO)CC1)c1ccccc1S2,SQLE,enzyme activity,absorbance,pH 7.4,with preincubation,1.44
CC1CN(C(=O)Nc2ccc(Cl)c(Cl)c2)CCN1c1ccnc(Nc2ccc(Cl)cc2)n1 (stereo not drawn),MAL12,enzyme activity,absorbance,pH 6.9,,2.41
N=C(N)c1ccc2cc(OC(=O)c3ccc(N=C(N)N)cc3)ccc2c1,"Coagulation factor IX (F9, Homo sapiens, UniProt P00740)",enzyme activity,,,,0.086
CC(=O)C1=C(C)n2c(=O)c3ccccc3c(=O)n2C1c1cn(-c2ccccc2)nc1-c1ccccc1 (stereo not drawn),MAL12,enzyme activity,absorbance,,,15.4
O=C1C[C@@H](c2ccc(O)cc2)Oc2cc(O)cc(O)c21,SQLE,enzyme activity,radiometric,,,6.52
COc1ccc(Cl)cc1C(=O)NCCc1ccc(S(=O)(=O)NC(=O)NC2CCCCC2)cc1,SLC22A6,transporter uptake,fluorescence,,,2.4
O=C(O)[C@H]1O[C@@H](Oc2cc3oc(-c4ccccc4)cc(=O)c3c(O)c2O)[C@H](O)[C@@H](O)[C@@H]1O,SQLE,enzyme activity,radiometric,,,2.5
CCCCOc1ccc2c(c1)O/C(=C\c1cc(C)c(OC(C)(C)C(=O)O)c(C)c1)C2=O,FABP1,cell-free assay,fluorescence,pH 7.4,,5.3
C[C@H]1CN(C(=O)CC#N)[C@]12CCN(c1ncnc3[nH]ccc13)C2,SLC22A6,transporter uptake,,,,1.59
CCCOc1ccc2c(c1)O/C(=C\c1ccc(OC(C)(C)C(=O)O)c(C)c1)C2=O,FABP1,cell-free assay,fluorescence,pH 7.4,,5.8
NC/C(=C\F)COc1cccc(Cn2c(=S)[nH]c(=O)c3[nH]cnc32)c1,"Amine oxidase [flavin-containing] A (MAOA, Homo sapiens, UniProt P21397)",enzyme activity,,,,> 30
C[C@H]1CN(C(=O)Nc2ccc(C(F)(F)F)cc2)CCN1c1ccnc(Nc2ccc(Cl)cc2Cl)n1,MAL12,enzyme activity,absorbance,pH 6.9,,12
CCCOc1ccc2c(c1)O/C(=C\c1ccc(OCC(=O)O)cc1)C2=O,FABP1,cell-free assay,fluorescence,pH 7.4,,14.6
